The source of these data is PMC11986672 (RSC Medicinal Chemistry, 2025).

Several values for one entry are separate records, joined by “and”; a condition that tells them apart may be missing. Identical values can stand only once. Counter-ions that a name gives are not always drawn. Like-named read-outs stand apart in the source and are kept apart here. A value given as a limit tells only on which side of the number the result lay.

Data set [1] deals with human endometrial cancer (HEC1A) cells. The experiment in a line: MTT cytotoxicity assay, HEC1A. The class given is cell-based. Particulars: for IC50: 48 h; for Selectivity ratio: IC50 MAD11 divided by IC50 HEC1A. The method in brief:
(§1)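 HEC1A (5000/well) and MAD11 (2500/well) cells were seeded and held overnight at 37 °C. Test compound was reconstituted in DMSO and serially diluted in medium to final 160, 80, 40, 20, 10, 5, 2.5 and 1.25 μM, in triplicate, with matched DMSO in all wells. After 48 h, MTT was added for 3 h, formazan solubilised (4 mM HCl, 0.1% NP-40, isopropanol) and absorbance read at 590/620 nm. IC50 was taken against vehicle controls; selectivity = MAD11 IC50 / HEC1A IC50.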

Data set [2] concerns noncancerous human endometrial stromal (MAD11) cells. Put plainly: MTT cytotoxicity assay, MAD11. The class given is cell-based. Particulars: MAD11, 48 h, read-out: MAD11 IC50. Summed up: as §1
For orientation: Tetrazolium dyes change colour on reduction, which living cells bring about.

Data set [3] relates to HEC1A endometrial cancer cells. Put plainly: Thiol rescue experiment. Particulars: for IC50: Homo sapiens, HEC-1-A. The format is cell-based, human. The method in brief:
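HEC1A cells were seeded on day 1 (5000/well). On day 2 they were pre-treated 40 min with NAC or GSH, 2 mM in medium neutralised to pH 7.4. Test compound was then added (final 160–1.25 μM serial dilutions, triplicate, equal DMSO), with 48 h incubation. The MTT readout (3 h, absorbance 590/620 nm) followed. IC50 was compared with cells given no thiol.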

A further data set concerns HEC1A cancer cells. The experiment in a line: Oxygen consumption rate assay. The format is cell-based, human. Particulars: over 120 minutes, compared to vehicle (DMSO) control, 21 at 20 μM. Summed up:
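Seahorse XF96 OCR assay. HEC1A cells (15 000/well) adhered 24 h in DMEM, 10% FBS, penicillin/streptomycin at 37 °C, 5% CO₂. Medium was then swapped for unbuffered phenol-red-free DMEM (25 mM glucose, 4 mM glutamine, 1 mM pyruvate, pH 7.4), with 40 min degassing at 37 °C without CO₂. Three baseline reads preceded compound injection; 11 cycles (3 min wait, 3 min mix, 2 min measure) followed. OCR was normalised to the third baseline reading; DMSO served as vehicle control.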

The test system of data set [4] is CALU-1 (lung squamous cell carcinoma). The experiment in a line: MTT cytotoxicity assay, CALU-1. The format is cell-based. Particulars: Homo sapiens, Calu-1, read-out: Mean IC50 CALU-1. The method in brief:
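Uses the HEC1A MTT protocol: test compound in DMSO, diluted to final 160 down to 1.25 μM in two-fold steps, in triplicate, with equal DMSO in controls. […] CALU-1 was cultured in MEM in place of DMEM. […]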

Setting [5] is: Homo sapiens, HEC-1-A, read-out: HEC1A IC50, MTT cell viability, 48 h, n = 3 biological repeats.
[6] abbreviates: read-out: HEC1A IC50, MTT cell viability, n = 3 biological repeats.

The IC50 is the point on the concentration scale where inhibition reaches its midpoint. With `O=C1C(Cl)=C(NCCCN2CCOCC2)C(=O)c2ccccc21` [Compound 20, 2-Chloro-3-((3-morpholinopropyl)amino)naphthalene-1,4-dione], the IC50 in data set [1] (setting [5]) amounted to 6.41 µM; in data set [2], 21.9 µM. Further, the Selectivity ratio in data set [1] was 3.42.

Regarding `O=C1C(Cl)=C(NCCCN2CCCCC2)C(=O)c2ccccc21` [Compound 21, 2-Chloro-3-((3-(piperidin-1-yl)propyl)amino)-[1,4]-naphthoquinone], the IC50 in data set [1] (setting [5]) turned out to be 1.83 µM; in data set [3] (read-out: +GSH IC50 ± SEM), 16 µM; in data set [3] (read-out: +NAC IC50) it was 13 µM; in data set [3] (read-out: Alone IC50) it was 1.83 µM; in data set [2] it was 4.79 µM; in data set [4], 4.7 µM. In data set [1], the Selectivity ratio turned out to be 2.62. Besides, in data set [3] (HEC1A, GSH 2 mM), the “decrease of potency with GSH pre-treatment (times)” value came to 8.7 times. The “decrease of potency with NAC pre-treatment (times)” value in data set [3] (HEC1A, NAC 2 mM) was 7.1 times. Further, the “rescue of cytotoxicity by NAC and GSH pre-treatment” value in data set [3] (HEC1A, NAC or GSH 2 mM for 40 min) is reported as “partially rescued”. Also, the “ΔIC50 (+GSH)” value in data set [3] (IC50 with GSH minus IC50 of compound alone) is “+14.17 μM”. For the same molecule, in data set [3] (IC50 with NAC minus IC50 of compound alone), the “ΔIC50 (+NAC)” value is reported as “+11.17 μM”. In the data set on HEC1A cancer cells, the “maximum OCR increase” value is on record as “approximately 280%”.

For `CN(C)CCCNC1=C(Cl)C(=O)c2ccccc2C1=O` [Compound 22, 2-Chloro-3-((3-(dimethylamino)propyl)amino)naphthalene-1,4-dione], the IC50 in data set [1] (setting [5]) was determined as 2.36 µM; in data set [2], 5.27 µM. Besides, in data set [1], the Selectivity ratio came to 2.23.

As to `CCCCNC1=C(Cl)C(=O)c2ccccc2C1=O` [Compound 23, 2-(Butylamino)-3-chloro-[1,4]-naphthoquinone], the values for the IC50 in data set [1] (setting [5]) and in data set [2] were 32 µM and over 40 µM, respectively. Also, the Selectivity ratio in data set [1] is over 1.25.

In the case of `C#CCNC1=C(Cl)C(=O)c2ccccc2C1=O` [Compound 24, 2-Chloro-3-(prop-2-yn-1-ylamino)naphthalene-1,4-dione], the IC50 in data set [1] (setting [5]) turned out to be 21.9 µM; in data set [2], 22.4 µM. Further, the Selectivity ratio in data set [1] is reported as 1.02.

With `CCOC(=O)CNC1=C(Cl)C(=O)c2ccccc2C1=O` [Compound 25, Ethyl (3-chloro-1,4-dioxo-1,4-dihydronaphthalen-2-yl)glycinate], the IC50 in data set [1] (setting [5]) amounted to 20 µM; in data set [2] it was 20.1 µM. The Selectivity ratio in data set [1] was determined as 1.00.

`COC(=O)[C@H](Cc1c[nH]c2ccccc12)NC1=C(Cl)C(=O)c2ccccc2C1=O` [Compound 26, Methyl (3-chloro-1,4-dioxo-1,4-dihydronaphthalen-2-yl)-L-tryptophanate]: the IC50 in data set [1] (setting [5]) and in data set [2] was over 40 µM each time.

As to `COC(=O)[C@H](Cc1ccccc1)NC1=C(Cl)C(=O)c2ccccc2C1=O` [Compound 27, Methyl (3-chloro-1,4-dioxo-1,4-dihydronaphthalen-2-yl)-L-phenylalaninate], the IC50 in data set [1] (setting [5]) and in data set [2] was over 40 µM each time.

Take `O=C1C(Cl)=C(NCCN2CCNCC2)C(=O)c2ccccc21` [Compound 29, 2-Chloro-3-((2-(1-piperazinyl)ethyl)amino)-[1,4]-naphthoquinone salt]: the “times more potent than BH10” value in data set [1] (HEC1A IC50 compared with BH10) is 2.2 times. The IC50 in data set [1] (setting [5]) worked out at 4.68 µM; in data set [2], 11.5 µM. Moreover, the Selectivity ratio in data set [1] was determined as 2.45.

Consider `COC(=O)[C@H](CCCCN)NC1=C(Cl)C(=O)c2ccccc2C1=O` [Compound 30, Methyl (3-chloro-1,4-dioxo-1,4-dihydronaphthalen-2-yl)-L-lysinate], for which the half-maximal inhibitory concentration (IC50) in data set [1] (setting [5]) was 38 µM; in data set [2], over 40 µM.

As to `O=C1C(Cl)=C(NCc2cn(-c3ccccc3)nn2)C(=O)c2ccccc21` [Compound 31, 2-Chloro-3-(((1-phenyl-1H-1,2,3-triazol-4-yl)methyl)amino)naphthalene-1,4-dione], the IC50 is 19.5 µM in data set [1] (setting [5]) and 34 µM in data set [2]. The Selectivity ratio in data set [1] was determined as 1.74.

With `O=C(O)c1ccc(-n2cc(CNC3=C(Cl)C(=O)c4ccccc4C3=O)nn2)cc1` [Compound 32, 4-(4-(((3-Chloro-1,4-dioxo-1,4-dihydronaphthalen-2-yl)amino)methyl)-1H-1,2,3-triazol-1-yl)benzoic acid], the IC50 in data set [1] (setting [5]) and in data set [2] was over 40 µM throughout.

In the case of `CCOC(=O)c1ccc(-n2cc(CNC3=C(Cl)C(=O)c4ccccc4C3=O)nn2)cc1` [Compound 33, Ethyl 4-(4-(((3-chloro-1,4-dioxo-1,4-dihydronaphthalen-2-yl)amino)methyl)-1H-1,2,3-triazol-1-yl)benzoate], the IC50 in data set [1] (setting [5]) worked out at 11.1 µM; in data set [2] it was 21.3 µM. In addition, the Selectivity ratio in data set [1] is 1.92.

In the case of `CC(=O)NC1=C(NCCCN2CCCCC2)C(=O)c2ccccc2C1=O` [Compound 39, N-(1,4-Dioxo-3-((3-(piperidin-1-yl)propyl)amino)-1,4-dihydronaphthalen-2-yl)acetamide], the IC50 in data set [1] (setting [5]) is 26 µM; in data set [1] (setting [6]) it was 26 µM; in data set [2], over 40 µM.

Consider `CCC(=O)NC1=C(NCCCN2CCCCC2)C(=O)c2ccccc2C1=O` [Compound 40, N-(1,4-Dioxo-3-((3-(piperidin-1-yl)propyl)amino)-1,4-dihydronaphthalen-2-yl)propionamide], for which the IC50 in data set [1] (setting [5]) is 14 µM; in data set [1] (setting [6]) it was 14.1 µM; in data set [2] it was 38.2 µM. The Selectivity ratio in data set [1] is on record as 2.70.

Regarding `CCCC(=O)NC1=C(NCCCN2CCCCC2)C(=O)c2ccccc2C1=O` [Compound 41, N-(1,4-Dioxo-3-((3-(piperidin-1-yl)propyl)amino)-1,4-dihydronaphthalen-2-yl)butyramide], the IC50 was 15 µM in data set [1] (setting [5]) and over 40 µM in data set [2].

On to `CCCCC(=O)NC1=C(NCCCN2CCCCC2)C(=O)c2ccccc2C1=O` [Compound 42, N-(1,4-Dioxo-3-((3-(piperidin-1-yl)propyl)amino)-1,4-dihydronaphthalen-2-yl)pentanamide], for which the results for the IC50 in data set [1] (setting [5]) and in data set [2] were 15 µM and over 40 µM, respectively.

Consider `CC(=O)NC1=C(NCCN2CCOCC2)C(=O)c2ccccc2C1=O` [Compound 43, N-(3-((2-Morpholinoethyl)amino)-1,4-dioxo-1,4-dihydronaphthalen-2-yl)acetamide], for which the IC50 in data set [1] (setting [5]) and in data set [2] was over 40 µM throughout.

`CCc1nc2c(n1CCCN1CCCCC1)C(=O)c1ccccc1C2=O` [Compound 45, 2-Ethyl-1-(3-(piperidin-1-yl)propyl)-1H-naphtho[2,3-d]imidazole-4,9-dione]: the IC50 in data set [1] (setting [5]) was determined as 12 µM; in data set [2], 35 µM. Besides, the Selectivity ratio in data set [1] is 2.92.

As to `CCCc1nc2c(n1CCCN1CCCCC1)C(=O)c1ccccc1C2=O` [Compound 46, 1-(3-(Piperidin-1-yl)propyl)-2-propyl-1H-naphtho[2,3-d]imidazole-4,9-dione], the IC50 in data set [1] (setting [5]) was 19 µM; in data set [2] it was over 40 µM.

As for `CCCCc1nc2c(n1CCCN1CCCCC1)C(=O)c1ccccc1C2=O` [Compound 47, 2-Butyl-1-(3-(piperidin-1-yl)propyl)-1H-naphtho[2,3-d]imidazole-4,9-dione], the 50% inhibitory concentration (IC50) in data set [1] (setting [5]) amounted to 14 µM; in data set [2], 24 µM. Further, the Selectivity ratio in data set [1] was found to be 1.80.

As to `Cc1nc2c(n1CCN1CCOCC1)C(=O)c1ccccc1C2=O` [Compound 48, 2-Methyl-1-(2-morpholinoethyl)-1H-naphtho[2,3-d]imidazole-4,9-dione], the IC50 in data set [1] (setting [5]) and in data set [2] was over 40 µM each time.

As to `O=C(Cc1ccccc1)NC1=C(NCCCN2CCCCC2)C(=O)c2ccccc2C1=O` [Compound 50, N-(1,4-Dioxo-3-((3-(piperidin-1-yl)propyl)amino)-1,4-dihydronaphthalen-2-yl)-2-phenylacetamide], the figures for the IC50 in data set [1] (setting [5]) and in data set [2] were 8.8 µM and 39 µM, respectively. Besides, the Selectivity ratio in data set [1] is 4.4 and 4.43.
